Laboratory results published in paper PMC4383763 (Journal of clinical pharmacology, 2013).

Tests used:
[1] = subjects who received 2 months of cimetidine; cited from earlier work
[2] = system: APAP-induced liver injury in mice; details: cited from earlier work; for effect of drug vehicles on APAP-induced liver injury: mouse model
[3] = assumed for the prediction, no reference given; cited from earlier work
CYP2E1 = details: cited from earlier work
Cultured hepatocytes = details: in the presence of PG; cited from earlier work
[4] = Plasma propylene glycol concentration by GC-FID after APAP preparation; assay type: in vivo, human
Summary of the method: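 Crossover in volunteers given tablet or liquid APAP formulations (liquid contains 5% v/v PG), 15 mg/kg orally after a 1 h fast, on separate visits. Blood held refrigerated ≤24 h, then plasma separated by centrifugation and stored at -80 °C. PG was measured by GC-FID, first in 0–120 min samples from three subjects, then in all 30 min samples. LOD 5.0 mg/dL.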

Structure (SMILES): CN/C(=N/CCSCc1nc[nH]c1C)NC#N [cimetidine]
- urinary APAP-mercapturate following therapeutic APAP dosing [1]: decreased

Structure (SMILES): C[S+](C)[O-] [dimethylsulfoxide]
- effect of drug vehicles on APAP-induced liver injury [2]: protective

Structure (SMILES): CC(O)CO (stereo not drawn) [PG, propylene glycol]
- volume of distribution of PG [3]: 0.58 L/kg
- type of CYP2E1 inhibition (CYP2E1): competitive inhibitor
- susceptibility of cultured hepatocytes to APAP-induced necrosis (Cultured hepatocytes): less susceptible
- hepatocellular damage following a toxic APAP dose ([2]; mice pretreated with the substance): reduced hepatocellular damage
- effect of drug vehicles on APAP-induced liver injury [2]: protective
- maximum PG concentration in plasma ([4]; 30-minute samples after liquid preparation): 9.1 mg/dL
- PG detected in 30-minute samples ([4]; following ingestion of the liquid preparation, limit of detection 5.0 mg/dL): 9 out of 15
- PG detected in samples ([4]; solid group, limit of detection 5.0 mg/dL): none

Structure (SMILES): CN(C)C=O [dimethylformamide]
- effect of drug vehicles on APAP-induced liver injury [2]: protective

Structure (SMILES): CCO [ethanol]
- effect of drug vehicles on APAP-induced liver injury [2]: protective
